Reference: ChEMBL document CHEMBL3785069, “Tumour-specific cytotoxicity and structure-activity relationships of novel 1-[3-(2-methoxyethylthio)propionyl]-3,5-bis(benzylidene)-4-piperidones” (Bioorg Med Chem, 2016)
The source made the active and inactive calls. The rule behind the calls is not given here.

What was measured:
[1] = Cytotoxicity against human HPLF cells after 48 hrs by MTT assay; format: cell-based
Summary of the method: (§1)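 Oral carcinoma (HSC-2, HSC-3, HSC-4) and nonmalignant HGF and HPLF cells incubated with graded compound concentrations at 37 °C for 48 h in DMEM plus 10% heat-inactivated FBS. Viability read by MTT. CC50 from duplicate runs, differing by under 10% at each concentration.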

HSC-2 [2] = test: Selectivity index, ratio of average CC50 for human HGF and HPLF cells to CC50 for human HSC2 cells; conditions: pooled result: one value given for 2 cell lines, strains, targets or settings
L1210 = test: Cytotoxicity against mouse L1210 cells after 48 hrs by MTT assay; format: functional, cell-based; conditions: L1210, 48 h
Summary of the method: (§2)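 Leukemic cells exposed to a concentration series of each compound in RPMI 1640 medium at 37 °C, 72 h for Molt4/C8 and CEM, 48 h for L1210.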

[3] = Cytotoxicity against human HSC2 cells after 48 hrs by MTT assay; format: functional; conditions: HSC-2, 48 h; summary of the method: as §1
[4] = Cytotoxicity against human HSC3 cells after 48 hrs by MTT assay; format: functional; conditions: HSC-3, 48 h; summary of the method: as §1
HSC-4 [5] = test: Selectivity index, ratio of average CC50 for human HGF and HPLF cells to CC50 for human HSC4 cells; conditions: pooled result: one value given for 2 cell lines, strains, targets or settings
[6] = Cytotoxicity against human Molt4/C8 cells after 72 hrs by MTT assay; format: functional, cell-based; conditions: MOLT-4, 72 h; summary of the method: as §2
[7] = Cytotoxicity against human HSC4 cells after 48 hrs by MTT assay; format: functional; conditions: HSC-4, 48 h; summary of the method: as §1
CCRF-CEM = test: Cytotoxicity against human CEM cells after 72 hrs by MTT assay; format: functional, cell-based; summary of the method: as §2
[8] = Cytotoxicity against human HGF cells after 48 hrs by MTT assay; format: cell-based; summary of the method: as §1
HSC-3 [9] = test: Selectivity index, ratio of average CC50 for human HGF and HPLF cells to CC50 for human HSC3 cells; conditions: pooled result: one value given for 2 cell lines, strains, targets or settings
HSC-2 [10] = test: Potency index, ratio of CC50 for mephalan to CC50 for test compound against human HSC2 cells; format: functional
HSC-2 [11] = test: Induction of apoptosis in human HSC2 cells assessed as cell death after 24 hrs by Annexin-V-FITC/PI-based flow cytometric analysis; format: functional
Summary of the method: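 HSC-2 cells treated in RPMI for 24 h at 37 °C at 0.5, 1.0 and 2.0 µM. Early and late apoptotic fractions measured by flow cytometry after Annexin-V-FITC/propidium iodide staining.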

HSC-2 [12] = test: Induction of apoptosis in human HSC2 cells assessed as PARP1 cleavage after 24 hrs by SDS-PAGE method; format: functional, cell-based
Summary of the method: (§3)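 HSC-2 cells grown in 6-well plates for 24 h, then exposed to 0.1, 0.2, 0.3 and 0.4 µM for 24 h. Cells scraped into lysis buffer and run on 8% SDS-PAGE, then transferred to PVDF. Cleaved PARP (Asp214) detected with a human-specific antibody on X-ray film.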

HSC-4 [13] = test: Potency index, ratio of CC50 for mephalan to CC50 for test compound against human HSC4 cells; format: functional
HSC-3 [14] = test: Potency index, ratio of CC50 for mephalan to CC50 for test compound against human HSC3 cells; format: functional
HSC-2 [15] = test: Induction of apoptosis in human HSC2 cells assessed as PARP1 cleavage at 0.4 uM after 24 hrs by SDS-PAGE method; format: functional, cell-based; summary of the method: as §3

SMILES	CC50 at 48 h [1] [nM]	Selectivity Index (HSC-2 [2])	IC50 (L1210) [nM]	CC50 [3] [nM]	CC50 [4] [nM]	Selectivity Index (HSC-4 [5])	IC50 [6] [nM]	CC50 [7] [nM]	IC50 (CCRF-CEM) [nM]	CC50 at 48 h [8] [nM]	Selectivity Index (HSC-3 [9])	Ratio (HSC-2 [10])	Activity (HSC-2 [11])	Activity (HSC-2 [12])	Ratio (HSC-4 [13])	Ratio (HSC-3 [14])	Activity (HSC-2 [15])
COCCSCCC(=O)N1C/C(=C\c2ccc(OC)cc2)C(=O)/C(=C/c2ccc(OC)cc2)C1	15500	8.33	13200	1970	2270	10.1	7080	1630	6310	17200	7.23	–	–	–	–	–	–
COCCSCCC(=O)N1C/C(=C\c2ccc([N+](=O)[O-])cc2)C(=O)/C(=C/c2ccc([N+](=O)[O-])cc2)C1	2590	7.65	2130	400	390	10.2	1370	300	1290	3520	7.85	35	Dose-dependent effect	Dose-dependent effect	35	35	–
N[C@@H](Cc1ccc(N(CCCl)CCCl)cc1)C(=O)O [MELPHALAN]	77100	4.65	5940	16700	9900	6.99	3480	11100	1740	78000	7.84	–	–	–	–	–	–
COCCSCCC(=O)N1C/C(=C\c2ccccc2)C(=O)/C(=C/c2ccccc2)C1	7580	6.64	3000	1300	1470	7.07	1340	1220	1230	9670	5.87	–	–	–	–	–	–
COCC[S+]([O-])CCC(=O)N1C/C(=C\c2ccccc2)C(=O)/C(=C/c2ccccc2)C1 (configuration not stated)	9100	15.7	4910	580	2100	8.92	1620	1020	1290	9090	4.33	–	–	–	–	–	–
COCCS(=O)(=O)CCC(=O)N1C/C(=C\c2ccc(F)cc2)C(=O)/C(=C/c2ccc(F)cc2)C1	–	–	2450	–	–	–	1120	–	610	–	–	–	–	–	–	–	–
COCCSCCC(=O)N1C/C(=C\c2ccc(F)cc2)C(=O)/C(=C/c2ccc(F)cc2)C1	4990	6.75	5850	760	1190	9.16	1720	560	1600	5270	4.31	–	–	–	–	–	–
COCCOCCC(=O)N1C/C(=C\c2ccccc2)C(=O)/C(=C/c2ccccc2)C1	8840	8.95	6240	1010	1320	7.41	1840	1220	1760	9240	6.85	–	–	–	–	–	–
COCCS(=O)(=O)CCC(=O)N1C/C(=C\c2ccccc2)C(=O)/C(=C/c2ccccc2)C1	8430	6.17	2670	1460	1190	6.93	1660	1300	1140	9590	7.57	–	–	–	–	–	–
COCC[S+]([O-])CCC(=O)N1C/C(=C\c2ccc(F)cc2)C(=O)/C(=C/c2ccc(F)cc2)C1 (configuration not stated)	4210	6.55	3330	690	1010	6.46	1280	700	830	4830	4.48	–	–	–	–	–	–
COCCSCCC(=O)N1C/C(=C\c2ccc(Cl)cc2)C(=O)/C(=C/c2ccc(Cl)cc2)C1	5970	5.15	3440	1090	1030	6.93	1730	810	1240	5240	5.45	–	–	–	–	–	–
COCCSCCC(=O)N1C/C(=C\c2ccc(C)cc2)C(=O)/C(=C/c2ccc(C)cc2)C1	9170	6.72	4900	1450	1700	8.12	2660	1200	1950	10300	5.73	–	–	–	–	–	–
COCC[S+](C)CCC(=O)N1C/C(=C\c2ccccc2)C(=O)/C(=C/c2ccccc2)C1.F[B-](F)(F)F (configuration not stated)	6250	5.24	3450	1560	1430	6.02	1340	1360	1400	10100	5.72	–	–	–	–	–	–
COCCSCCC(=O)N1C/C(=C\c2ccc(OC)c(OC)c2)C(=O)/C(=C/c2ccc(OC)c(OC)c2)C1	8070	22.4	1570	400	1220	10.4	1810	860	1840	9830	7.34	–	–	–	–	–	Active
